Where a SMILES comes first, the peptide text is derived from it. The star is where a group is joined. Desaminotyrosyl = O=C(CCc1ccc(O)cc1)*
Assays:
Canis familiaris = test: Induction of pancreatic juice secretion in iv dosed anesthetized dog relative to natural porcine secretin; format: functional, Canis lupus familiaris
Summary of the method: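 Anesthetized dogs received the synthetic peptides by intravenous injection. The volume of pancreatic juice secreted was compared with that produced by pure natural porcine secretin. Responses were evaluated in four-point assays.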

[1] = Retardation factor of the compound using 1-BuOH-AcOH-H2O at ratio of 4:1:5 as solvent system by thin layer chromatography; format: physicochemical
Summary of the method: (§1)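 Thin-layer chromatography spots were detected with Sakaguchi, Pauly, chlorine-tolidine and ninhydrin reagents.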

[2] = Retardation factor of the compound using 1-BuOH-pyridine-AcOH-H2O at ratio of 30:20:6:24 as solvent system by thin layer chromatography; format: physicochemical; summary of the method: as §1

Row | Molecule | Rf [1] | Rf [2] | Activity (Canis familiaris) [%]
1 | H-HSDGTFTSELSRLRDSARLQRLLQGLV-NH2 [listing 2 of 2 here] |  |  | 107.5
2 | H-YHSDGTFTSELSRLRDSARLQRLLQGLV-NH2 | 0.18 | 0.52 | 25.6
3 | H-YSDGTFTSELSRLRDSARLQRLLQGLV-NH2 | 0.2 | 0.56 | 4.3

More lines, main results first:

Row | Rf [1] | Rf [2] | Molecule | Activity (Canis familiaris) [%]
4 | 0.2 | 0.58 | CC(C)C[C@H](NC(=O)CNC(=O)[C@H](CCC(N)=O)NC(=O)[C@H](CC(C)C)NC(=O)[C@H](CC(C)C)NC(=O)[C@H](CCCNC(=N)N)NC(=O)[C@H](CCC(N)=O)NC(=O)[C@H](CC(C)C)NC(=O)[C@H](CCCNC(=N)N)NC(=O)[C@H](C)NC(=O)[C@H](CO)NC(=O)[C@H](CC(=O)O)NC(=O)[C@H](CCCNC(=N)N)NC(=O)[C@H](CC(C)C)NC(=O)[C@H](CCCNC(=N)N)NC(=O)[C@H](CO)NC(=O)[C@H](CC(C)C)NC(=O)[C@H](CCC(=O)O)NC(=O)[C@H](CO)NC(=O)[C@@H](NC(=O)[C@H](Cc1ccccc1)NC(=O)[C@@H](NC(=O)CNC(=O)[C@H](CC(=O)O)NC(=O)[C@H](CO)NC(=O)[C@H](Cc1cnc[nH]1)NC(=O)CCc1ccc(O)cc1)[C@@H](C)O)[C@@H](C)O)C(=O)N[C@H](C(N)=O)C(C)C (Desaminotyrosyl-HSDGTFTSELSRLRDSARLQRLLQGLV-NH2) | 4.1
5 | 0.19 | 0.58 | H-HSDGTFTSELSRLRDSARLQRLLQGLV-NH2 [listing 1 of 2 here] | 
6 | 0.18 | 0.56 | H-HSDGTYTSELSRLRDSARLQRLLQGLV-NH2 | 1.3

Source: ChEMBL document CHEMBL3243995, “Synthesis of phenolic group containing analogues of porcine secretin and their immunological properties” (J Med Chem, 1977)
